Assay results published in ChEMBL document CHEMBL3745659, “Synthesis and Characterization of 4,11-Diaminoanthra[2,3-b]furan-5,10-diones: Tumor Cell Apoptosis through tNOX-Modulated NAD(+)/NADH Ratio and SIRT1” (J Med Chem, 2015).
Active and inactive are the calls of the source. No cut-off for these calls is given here.

Assays:
AGS [1] = assay: […] in human AGS cells assessed as downregulation of N-Cad after 24 hrs by Western blot analysis; format: functional, cell-based
AGS [2] = assay: Downregulation of tNOX protein level in human AGS cells at 0.1 to 0.5 uM after 24 hrs by Western blot analysis; format: functional, cell-based
AGS [3] = assay: Induction of apoptosis in human AGS cells assessed as necrotic cells at 0.1 uM after 24 hrs by annexin V-FITC staining-based flow cytometric analysis (Rvb=0.9%); format: functional
Outline: (§1)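 AGS cells exposed to compound for 24 h; Annexin V-FITC staining and flow cytometry used to give percentage of apoptotic cells; mean ± S.E. from at least three independent experiments.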

[4] = biological target: T1, NAD-dependent protein deacetylase sirtuin-1 (Homo sapiens) (UniProt Q96EB6); assay: Inhibition of human recombinant SIRT1 deacetylase activity using Arg-His-Lys-Lys(epsilon-acetyl)-AMC as substrate at 5 uM incubated for 45 mins by fluorescence analysis
T1 sequence (whole entry): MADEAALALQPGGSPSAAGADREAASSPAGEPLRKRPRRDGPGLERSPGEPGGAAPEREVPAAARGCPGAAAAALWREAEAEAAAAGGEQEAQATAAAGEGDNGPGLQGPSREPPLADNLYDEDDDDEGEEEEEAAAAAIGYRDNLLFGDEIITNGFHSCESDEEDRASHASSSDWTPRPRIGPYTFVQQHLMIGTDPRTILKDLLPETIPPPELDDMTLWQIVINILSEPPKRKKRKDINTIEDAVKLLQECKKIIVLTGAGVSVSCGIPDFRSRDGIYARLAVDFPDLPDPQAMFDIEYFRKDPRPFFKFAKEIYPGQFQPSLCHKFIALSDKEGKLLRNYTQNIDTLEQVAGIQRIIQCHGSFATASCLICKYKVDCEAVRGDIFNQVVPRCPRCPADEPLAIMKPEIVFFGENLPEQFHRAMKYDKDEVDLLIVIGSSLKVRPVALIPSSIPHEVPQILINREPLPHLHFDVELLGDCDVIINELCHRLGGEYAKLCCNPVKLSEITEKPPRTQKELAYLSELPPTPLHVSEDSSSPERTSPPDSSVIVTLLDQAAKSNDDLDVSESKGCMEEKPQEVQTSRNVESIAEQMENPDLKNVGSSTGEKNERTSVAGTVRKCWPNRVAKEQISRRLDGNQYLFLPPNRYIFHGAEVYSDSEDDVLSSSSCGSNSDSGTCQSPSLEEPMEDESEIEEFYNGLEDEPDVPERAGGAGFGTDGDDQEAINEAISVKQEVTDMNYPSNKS

AGS [5] = assay: Induction of apoptosis in human AGS cells after 24 hrs by annexin V-FITC staining-based flow cytometric analysis; format: functional, cell-based; outline: as §1
AGS [6] = assay: Induction of apoptosis in human AGS cells assessed as viable cells at 0.1 uM after 24 hrs by annexin V-FITC staining-based flow cytometric analysis (Rvb=91.5%); format: functional; conditions: read-out: Activity; outline: as §1

`CNCCNc1c2c(c(NCCNC)c3occc13)C(=O)c1ccccc1C2=O` was tested, and the Activity (AGS [1]) was “Active”, the Activity (AGS [2]) was “Active” and the Activity (AGS [3]) was 10.2%. The inhibition [4] was “Active”, the Activity (AGS [5]) was “Dose-dependent effect” and the viability at 0.1 µM (AGS [6]) was 63.2%.
